Published values collected from several papers.
Compare with care: the assays were run in different laboratories.
Target: Serine/threonine-protein kinase D1 (PRKD1, Homo sapiens, UniProt Q15139)
Sequence (Q15139 1-912, as in one of the studies): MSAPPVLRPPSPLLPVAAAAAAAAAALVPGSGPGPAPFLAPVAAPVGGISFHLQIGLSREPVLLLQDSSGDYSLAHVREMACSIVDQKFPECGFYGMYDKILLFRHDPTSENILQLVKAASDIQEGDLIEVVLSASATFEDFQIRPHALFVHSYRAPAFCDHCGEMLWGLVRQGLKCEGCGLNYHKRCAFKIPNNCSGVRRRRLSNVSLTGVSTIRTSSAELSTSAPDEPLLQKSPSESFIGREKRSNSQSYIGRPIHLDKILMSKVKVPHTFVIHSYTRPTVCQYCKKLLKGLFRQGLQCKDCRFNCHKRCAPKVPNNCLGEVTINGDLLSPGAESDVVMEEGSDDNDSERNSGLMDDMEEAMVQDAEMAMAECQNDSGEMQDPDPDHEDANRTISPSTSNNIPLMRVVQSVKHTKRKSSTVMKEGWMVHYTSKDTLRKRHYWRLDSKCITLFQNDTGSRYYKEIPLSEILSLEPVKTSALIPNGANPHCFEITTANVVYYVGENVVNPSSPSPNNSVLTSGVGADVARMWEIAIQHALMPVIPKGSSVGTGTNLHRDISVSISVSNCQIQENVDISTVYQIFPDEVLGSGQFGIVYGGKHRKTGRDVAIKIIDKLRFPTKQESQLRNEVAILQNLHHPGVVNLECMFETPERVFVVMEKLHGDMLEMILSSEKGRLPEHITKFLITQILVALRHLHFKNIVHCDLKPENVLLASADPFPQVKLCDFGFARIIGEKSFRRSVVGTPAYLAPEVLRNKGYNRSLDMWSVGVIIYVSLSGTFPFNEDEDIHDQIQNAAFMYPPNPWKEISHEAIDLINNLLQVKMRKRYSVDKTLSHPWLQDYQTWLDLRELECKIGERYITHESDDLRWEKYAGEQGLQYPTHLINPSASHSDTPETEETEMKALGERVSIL

CCCOc1ccc([C@@H]2[C@@H](C(=O)O)[C@H](c3ccc4c(c3)OCO4)CN2CC(=O)Nc2c(CC)cccc2CC)cc1
remaining binding (cell-free assay; competition with immobilised ligand; 1 µM): 96%

O=C(c1ccc(Nc2ncc(Cl)c(-c3cc4ccccc4s3)n2)cc1)N1CCC(N2CCCC2)CC1
remaining binding (binding; competition with immobilised ligand; 1 µM): 28%

Cc1cc(NC(=O)c2cccc(S(F)(F)(F)(F)F)c2)cc(-n2ccn3nc(-c4cccnc4)cc23)c1
remaining binding (cell-free assay; competition with immobilised ligand; 1 µM): 100%

CN(C)c1nccc(-c2cnn3ncccc23)n1
remaining binding (binding; 1 µM): 57%

O=C1NC(c2ccccn2)Sc2ccccc21 (centres unmarked)
remaining binding (cell-free assay; competition with immobilised ligand; 1 µM): 100%

CNC(=O)[C@@H]1CC[C@@H](n2c(-c3ccc4cnccc4c3)nc3ccc(C(=O)NCc4cccc(C(N)=O)c4)cc32)C1
remaining binding (binding; competition with immobilised ligand; 1 µM): 100%

C=CC(=O)N1CCC(C(=O)NCC(=O)N2CCN(c3nc(-c4cnc(N)nc4C(F)F)nc(N4CCOCC4)n3)CC2)CC1
remaining binding (binding; competition with immobilised ligand; 1 µM): 90%

CN(CCCC(F)(F)F)c1nccc(-c2cnn3ncccc23)n1
remaining binding (binding; 1 µM): 95%

COc1cnc(Nc2cccc(S(N)(=O)=O)c2)nc1N1CCN(c2ccccc2)C(=O)C1
remaining binding (binding; competition with immobilised ligand; 1 µM): 100%

O=C(NCC1CCOCC1)c1n[nH]cc1NC(=O)c1c(F)cccc1F
remaining binding (binding; competition with immobilised ligand; 1 µM): 100%

COc1ncc2cc3ccccc3nc2c1C#N
remaining binding (cell-free assay; competition with immobilised ligand; 5 µM): 87%

COc1ccnn2ncc(-c3ccnc(N(C)C)n3)c12
remaining binding (binding; 1 µM): 100%

COCCOc1nc(-c2ccc(Cl)nc2)nc2c1CN(C(=O)c1ncn3ccccc13)CC2
remaining binding (cell-free assay; competition with immobilised ligand; 0.1 µM): 90%

O=C(c1ccc(Nc2ncc(Cl)c(-c3ccc(Cl)s3)n2)cc1)N1CCC(N2CCCC2)CC1
remaining binding (binding; competition with immobilised ligand; 1 µM): 32%

c1cnn2ncc(-c3ccnc(N4CCC45COC5)n3)c2c1
remaining binding (binding; 1 µM): 87%

C[C@H](c1ccnc(Nc2nc3ccc(-c4cc(N(C)C)ncn4)cc3[nH]2)c1)N1CCN(C(=O)CC(F)(F)F)CC1
remaining binding (cell-free assay; competition with immobilised ligand; 0.1 µM): 100%

N[C@@H]1CCN(c2nccc(-c3cnn4ncccc34)n2)C1
remaining binding (binding; 1 µM): 99%

O=C(c1ccc(Nc2nccc(-c3cc4ccccc4s3)n2)cc1)N1CCC(N2CCCC2)CC1
remaining binding (binding; competition with immobilised ligand; 1 µM): 64%

C[C@@H]1CCN(c2nccc(-c3cnn4ncccc34)n2)C1
remaining binding (binding; 1 µM): 100%

CC(=O)c1c(NS(C)(=O)=O)c2cc(-c3ccc(Cl)cc3)c(-c3ccc(Cl)cc3Cl)nc2n(C)c1=O
remaining binding (cell-free assay; competition with immobilised ligand; 1 µM): 100%
